Experimental data published in ChEMBL document CHEMBL5096226, “Structure-Activity Relationship Study of Momordica Saponin II Derivatives as Vaccine Adjuvants” (J Med Chem, 2022).
Calls of active or inactive are those of the source.

How the values were obtained:
Type in all cases: functional, organism-based
[1] = tested on: Mus musculus; assay: Immuno-adjuvant activity in BALB/c mouse assessed as increase in anti-OVA Ig2a antibody in serum at 50 ug, sc administered on day 0, 14 and 28 and measured at 4 weeks in presence of chicken egg ovalbumin by ELISA; settings: dose 50.0 µg, time 6.0 weeks, in the assay text read “measured at 6 weeks” for “measured at 4 weeks”
In short: (§1)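 Female BALB/c mice (8–10 wk, six per group) immunized s.c. with OVA 20 μg ± adjuvant on days 0, 14, 28. Tail-vein serum taken before each dose and 2 wk after the last. ELISA on OVA-coated (0.1 μg/mL) plates in borate saline pH 8.2. Twofold serum dilutions in duplicate, overnight at 4 °C. HRP anti-mouse IgG/subclass applied 4 h, OPD substrate, read at 490 nm. Concentrations from reference-serum standard curves (4-parameter fit).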

[2] = tested on: Mus musculus; assay: Immuno-adjuvant activity in BALB/c mouse assessed as increase in intracellular level of INFgamma in spleen CD4+ cells at 50 ug, sc administered on day 0, 14 and 28 and measured at week 6 post immunization by flow cytometry analysis; settings: dose 50.0 µg, time 6.0 weeks
In short: (§2)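 Female BALB/c mice (8–10 wk, six per group) given OVA 20 μg s.c. with adjuvant on days 0, 14, 28; spleens taken at week 6. Splenocytes stained with viability dye, Fc-blocked, surface-stained 30 min. For intracellular cytokines, cells stimulated 5 h with leukocyte activation cocktail plus GolgiPlug, then fixed/permeabilized. IL-21 detected with IL-21R Fc chimera. All steps at 4 °C. Read as MFI, mean ± SEM.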

[3] = tested on: Mus musculus; assay: Immuno-adjuvant activity in BALB/c mouse Splenocyte assessed as increase in CD4+ surface expression of PD-1 at 50 ug, sc administered on day 0, 14 and 28 and measured at week 6 post immunization by flow cytometry analysis; settings: dose 50.0 µg, time 6.0 weeks; in short: as §2
[4] = tested on: Mus musculus; assay: Immuno-adjuvant activity in BALB/c mouse assessed as increase in intracellular level of INFgamma in spleen CD8+ cells at 50 ug, sc administered on day 0, 14 and 28 and measured at week 6 post immunization by flow cytometry analysis; settings: dose 50.0 µg, time 6.0 weeks; in short: as §2
[5] = tested on: Mus musculus; assay: Immuno-adjuvant activity in BALB/c mouse assessed as increase in CD19+ B cells in spleen at 50 ug, sc administered on day 0, 14 and 28 and measured at week 6 post immunization by flow cytometry analysis; settings: dose 50.0 µg, time 6.0 weeks
In short: (§3)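 Female BALB/c mice (8–10 wk, six per group), OVA 20 μg s.c. plus adjuvant on days 0, 14, 28; spleens collected week 6. Single-cell splenocyte suspensions stained and analysed by flow cytometry. TFH gated PD-1+Bcl6+Foxp3−CD4+CD3+, TFR PD-1+Bcl6+Foxp3+CD4+CD3+, dark zone GC B cells CXCR4hiCD86loFas+GL-7+CD19+. Steps at 4 °C. Mean ± SEM; unpaired t tests.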

[6] = tested on: Mus musculus; assay: Immuno-adjuvant activity in BALB/c mouse assessed as increase in ratio of TFH to TFR cells at 50 ug, sc administered on day 0, 14 and 28 and measured at week 6 post immunization by flow cytometry analysis; settings: dose 50.0 µg, time 6.0 weeks; in short: as §3
[7] = tested on: Mus musculus; assay: Immuno-adjuvant activity in BALB/c mouse assessed as increase in anti-OVA IgG2a antibody in serum at 50 ug, sc administered on day 0, 14 and 28 and measured at 2 weeks in presence of chicken egg ovalbumin by ELISA; settings: dose 50.0 µg, time 6.0 weeks, in the assay text read “measured at 6 weeks” for “measured at 2 weeks”; in short: as §1
[8] = tested on: Mus musculus; assay: Immuno-adjuvant activity in BALB/c mouse assessed as increase in anti-OVA IgG antibody in serum at 50 ug, sc administered on day 0, 14 and 28 and measured at 4 and 6 weeks in presence of chicken egg ovalbumin by ELISA; settings: dose 50.0 µg, time 4-6 weeks; in short: as §1

Measured: Activity

C[C@@H]1O[C@@H](O[C@H]2[C@H](O)[C@@H](C(=O)NCCCCCCCCCCC(=O)OCc3cccc([N+](=O)[O-])c3)O[C@@H](O[C@H]3CC[C@]4(C)[C@H]5CC=C6[C@@H]7CC(C)(C)CC[C@]7(C(=O)O[C@@H]7O[C@H](C)[C@H](O)[C@H](O)[C@H]7O[C@@H]7O[C@@H](C)[C@H](O[C@@H]8OC[C@@H](O)[C@H](O)[C@H]8O)[C@@H](O[C@@H]8O[C@H](CO)[C@@H](O)[C@H](O[C@@H]9OC[C@@H](O)[C@H](O)[C@H]9O)[C@H]8O)[C@H]7O)[C@H](O)C[C@@]6(C)[C@]5(C)CC[C@H]4[C@]3(C)C=O)[C@@H]2O[C@@H]2O[C@H](CO)[C@H](O)[C@H](O)[C@H]2O)[C@H](O)[C@H](O)[C@H]1O
not listed: [7] | [8]
active: all other assays above

C[C@@H]1O[C@@H](O[C@H]2[C@H](O)[C@@H](C(=O)NCCCCCCCCCCC(=O)OCc3cccc(Oc4ccccc4)c3)O[C@@H](O[C@H]3CC[C@]4(C)[C@H]5CC=C6[C@@H]7CC(C)(C)CC[C@]7(C(=O)O[C@@H]7O[C@H](C)[C@H](O)[C@H](O)[C@H]7O[C@@H]7O[C@@H](C)[C@H](O[C@@H]8OC[C@@H](O)[C@H](O)[C@H]8O)[C@@H](O[C@@H]8O[C@H](CO)[C@@H](O)[C@H](O[C@@H]9OC[C@@H](O)[C@H](O)[C@H]9O)[C@H]8O)[C@H]7O)[C@H](O)C[C@@]6(C)[C@]5(C)CC[C@H]4[C@]3(C)C=O)[C@@H]2O[C@@H]2O[C@H](CO)[C@H](O)[C@H](O)[C@H]2O)[C@H](O)[C@H](O)[C@H]1O
active: [1] | [3]

C[C@@H]1O[C@@H](O[C@H]2[C@H](O)[C@@H](C(=O)NCCCCCCCCCCC(=O)OCc3ccc(F)cc3)O[C@@H](O[C@H]3CC[C@]4(C)[C@H]5CC=C6[C@@H]7CC(C)(C)CC[C@]7(C(=O)O[C@@H]7O[C@H](C)[C@H](O)[C@H](O)[C@H]7O[C@@H]7O[C@@H](C)[C@H](O[C@@H]8OC[C@@H](O)[C@H](O)[C@H]8O)[C@@H](O[C@@H]8O[C@H](CO)[C@@H](O)[C@H](O[C@@H]9OC[C@@H](O)[C@H](O)[C@H]9O)[C@H]8O)[C@H]7O)[C@H](O)C[C@@]6(C)[C@]5(C)CC[C@H]4[C@]3(C)C=O)[C@@H]2O[C@@H]2O[C@H](CO)[C@H](O)[C@H](O)[C@H]2O)[C@H](O)[C@H](O)[C@H]1O
active: [1] | [3] | [4] | [5] | [6]

C[C@@H]1O[C@@H](O[C@H]2[C@H](O)[C@@H](C(=O)NCCCCCCCCCCNC(=O)c3ccccc3)O[C@@H](O[C@H]3CC[C@]4(C)[C@H]5CC=C6[C@@H]7CC(C)(C)CC[C@]7(C(=O)O[C@@H]7O[C@H](C)[C@H](O)[C@H](O)[C@H]7O[C@@H]7O[C@@H](C)[C@H](O[C@@H]8OC[C@@H](O)[C@H](O)[C@H]8O)[C@@H](O[C@@H]8O[C@H](CO)[C@@H](O)[C@H](O[C@@H]9OC[C@@H](O)[C@H](O)[C@H]9O)[C@H]8O)[C@H]7O)[C@H](O)C[C@@]6(C)[C@]5(C)CC[C@H]4[C@]3(C)C=O)[C@@H]2O[C@@H]2O[C@H](CO)[C@H](O)[C@H](O)[C@H]2O)[C@H](O)[C@H](O)[C@H]1O
active: [7]

COc1cccc(COC(=O)CCCCCCCCCCNC(=O)[C@H]2O[C@@H](O[C@H]3CC[C@]4(C)[C@H]5CC=C6[C@@H]7CC(C)(C)CC[C@]7(C(=O)O[C@@H]7O[C@H](C)[C@H](O)[C@H](O)[C@H]7O[C@@H]7O[C@@H](C)[C@H](O[C@@H]8OC[C@@H](O)[C@H](O)[C@H]8O)[C@@H](O[C@@H]8O[C@H](CO)[C@@H](O)[C@H](O[C@@H]9OC[C@@H](O)[C@H](O)[C@H]9O)[C@H]8O)[C@H]7O)[C@H](O)C[C@@]6(C)[C@]5(C)CC[C@H]4[C@]3(C)C=O)[C@H](O[C@@H]3O[C@H](CO)[C@H](O)[C@H](O)[C@H]3O)[C@@H](O[C@@H]3O[C@@H](C)[C@H](O)[C@@H](O)[C@H]3O)[C@@H]2O)c1
active: [1] | [2] | [3] | [4] | [5]

C[C@@H]1O[C@@H](O[C@H]2[C@H](O)[C@@H](C(=O)NCCCCCCCCCCCOCc3ccccc3)O[C@@H](O[C@H]3CC[C@]4(C)[C@H]5CC=C6[C@@H]7CC(C)(C)CC[C@]7(C(=O)O[C@@H]7O[C@H](C)[C@H](O)[C@H](O)[C@H]7O[C@@H]7O[C@@H](C)[C@H](O[C@@H]8OC[C@@H](O)[C@H](O)[C@H]8O)[C@@H](O[C@@H]8O[C@H](CO)[C@@H](O)[C@H](O[C@@H]9OC[C@@H](O)[C@H](O)[C@H]9O)[C@H]8O)[C@H]7O)[C@H](O)C[C@@]6(C)[C@]5(C)CC[C@H]4[C@]3(C)C=O)[C@@H]2O[C@@H]2O[C@H](CO)[C@H](O)[C@H](O)[C@H]2O)[C@H](O)[C@H](O)[C@H]1O
active: [8] | [7]

COc1cc(COC(=O)CCCCCCCCCCNC(=O)[C@H]2O[C@@H](O[C@H]3CC[C@]4(C)[C@H]5CC=C6[C@@H]7CC(C)(C)CC[C@]7(C(=O)O[C@@H]7O[C@H](C)[C@H](O)[C@H](O)[C@H]7O[C@@H]7O[C@@H](C)[C@H](O[C@@H]8OC[C@@H](O)[C@H](O)[C@H]8O)[C@@H](O[C@@H]8O[C@H](CO)[C@@H](O)[C@H](O[C@@H]9OC[C@@H](O)[C@H](O)[C@H]9O)[C@H]8O)[C@H]7O)[C@H](O)C[C@@]6(C)[C@]5(C)CC[C@H]4[C@]3(C)C=O)[C@H](O[C@@H]3O[C@H](CO)[C@H](O)[C@H](O)[C@H]3O)[C@@H](O[C@@H]3O[C@@H](C)[C@H](O)[C@@H](O)[C@H]3O)[C@@H]2O)cc(OC)c1
active: [1]

C[C@@H]1O[C@@H](O[C@H]2[C@H](O)[C@@H](C(=O)NCCCCCCCCCCCOC(=O)c3ccccc3)O[C@@H](O[C@H]3CC[C@]4(C)[C@H]5CC=C6[C@@H]7CC(C)(C)CC[C@]7(C(=O)O[C@@H]7O[C@H](C)[C@H](O)[C@H](O)[C@H]7O[C@@H]7O[C@@H](C)[C@H](O[C@@H]8OC[C@@H](O)[C@H](O)[C@H]8O)[C@@H](O[C@@H]8O[C@H](CO)[C@@H](O)[C@H](O[C@@H]9OC[C@@H](O)[C@H](O)[C@H]9O)[C@H]8O)[C@H]7O)[C@H](O)C[C@@]6(C)[C@]5(C)CC[C@H]4[C@]3(C)C=O)[C@@H]2O[C@@H]2O[C@H](CO)[C@H](O)[C@H](O)[C@H]2O)[C@H](O)[C@H](O)[C@H]1O
active: [8] | [7]
